Assay results from different studies.
Lines come from different studies, so protocols differ.

Compound | assay | system | setting | concentration
CN(C)c1ncnc2[nH]cc(-c3cccc(Cl)c3)c12 | mass spectrometry | female C57BL/6 mouse, plasma | intraperitoneal, 20 mg/kg, 30 min, single dose | 8700 nM
c1ccc(-c2nc(N3CCC(c4ccccn4)C3)c3ccccc3n2)nc1 (stereo not shown) |  | female BALB/c mouse, plasma | oral, 50 mg/kg, 15 min | 2130 ng/mL
CC(C)Oc1cccc(-c2cnc(N3CCC(C(N)=O)CC3)s2)c1 |  | male Swiss mouse, plasma | oral, 30 mg/kg, 0 h, single dose | 0 nM
O=S(=O)(c1ccc(-c2ccc3nccc(Nc4ccncn4)c3c2)cc1)N1CCOCC1 |  | female BALB/c mouse, plasma | intraperitoneal, 10 mg/kg, 8 h | 2.16 ng/mL
Cc1ccc(-c2cccc3cnc(Nc4ccc(C(=O)N5CCOCC5)cc4)nc23)cn1 |  | mouse, brain | intraperitoneal, 10 mg/kg, 2 h | 0 nM
O=c1nc(N2CCN(CC3CCCCC3)CC2)sc2c([N+](=O)[O-])cc(C(F)(F)F)cc12 |  | CD-1 mouse, lung | oral, 100 mg/kg, 4 h | 620 ng/mL
CC(C)CN(C[C@@H](O)[C@H](Cc1ccccc1)NC(=O)O[C@H]1CO[C@H]2OCC[C@H]21)S(=O)(=O)c1ccc(N)cc1 |  | BALB/c mouse, brain | intravenous, 25 mg/kg, 6 h | 1.85 ng/g
CN(C(=O)n1cnc(-c2ccc[n+]([O-])c2)c1)C1CCCCC1 |  | male CD-1 mouse, plasma | oral, 10 mg/kg, 8 h | 83 ng/mL
COc1ccc2[nH]c3c(C)c4ccnc(C(=O)N[C@H](C)CN(C)C)c4cc3c2c1 |  | male C57BL/6 mouse, brain | intraperitoneal, 10 mg/kg, 2 h, single dose | 260 nM
O=C(N/N=C/c1ccc2ccccc2c1)c1ccc(O)cc1 |  | male C57BL/6 mouse, plasma | intraperitoneal, 30 mg/kg, 2 h | ~200 nM
O=S(=O)(c1cccc(C(F)(F)F)c1)N1CCc2ccc(OCc3c(F)cncc3Cl)cc21 |  | mouse, plasma | intraperitoneal, 10 mg/kg, 4 h | 210 nM
O=C(O)C1CCN(c2ncc(-c3ccc4c(c3)OCCCO4)s2)CC1 |  | male Swiss mouse, plasma | oral, 30 mg/kg, 15 min, single dose | 15000 ng/mL
CC(C)(Nc1nc(-c2ccccn2)nc2ccccc12)c1ccccn1 |  | female BALB/c mouse, plasma | intravenous, 1 mg/kg, 1 h | 487 ng/mL
